Source: ChEMBL document CHEMBL2057135, “Synthesis, antitubercular and antimicrobial evaluation of 3-(4-chlorophenyl)-4-substituted pyrazole derivatives” (2012)
Values after ≈ are worked out from the molar mass of the structure shown.

Columns and labels:
Format in all cases: functional
[1] = test system: Escherichia coli; assay: Antibacterial activity against Escherichia coli ATCC 25922
[2] = test system: Aspergillus niger; assay: Antifungal activity against Aspergillus niger KCTC 1231 after 2 days; conditions: KCTC 1231, 48 h
[3] = test system: Aspergillus flavus; assay: Antifungal activity against Aspergillus flavus KCCM 11899 after 2 days; conditions: KCCM 11899, 48 h
[4] = test system: Staphylococcus aureus; assay: Antibacterial activity against Staphylococcus aureus ATCC 29213
[5] = test system: Pichia kudriavzevii; assay: Antifungal activity against Candida krusei KCCM 11655 after 1 day; conditions: KCCM 11655, 24 h
[6] = test system: Cryptococcus neoformans; assay: Antifungal activity against Cryptococcus neoformans KCCM 50564 after 1 day; conditions: KCCM 50564, 24 h
[7] = test system: Mycobacterium tuberculosis; assay: Antitubercular activity against Mycobacterium tuberculosis H37Rv ATCC 27294 after 7 days by BACTEC method; conditions: H37Rv ATCC 27294, 168 h
Summary of the method: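 Screened in vitro against M. tuberculosis H37Rv in a modified BACTEC 460 radiometric system. Test compound stocks were made at 1 mg/ml in DMSO and filter-sterilised through 0.22 µm PTFE filters. MIC was read, with rifampin as the reference agent.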

O=C(NN1C(=O)CSC1c1ccccc1[N+](=O)[O-])c1cc(-c2ccc(Cl)cc2)n[nH]1 (racemic)
MIC [1]: 0.1 µg/mL (≈ 0.225 µM)
MIC [2]: 50 µg/mL (≈ 113 µM)
MIC [3]: 50 µg/mL (≈ 113 µM)
MIC [4]: 2 µg/mL (≈ 4.51 µM)
MIC [5]: 25 µg/mL (≈ 56.3 µM)
MIC [6]: 3.2 µg/mL (≈ 7.21 µM)
MIC [7]: 4 µg/mL (≈ 9.01 µM)

O=C(N/N=C/c1cccc([N+](=O)[O-])c1)c1cc(-c2ccc(Cl)cc2)n[nH]1
MIC [1]: 0.13 µg/mL (≈ 0.352 µM)
MIC [2]: 25 µg/mL (≈ 67.6 µM)
MIC [3]: 12.5 µg/mL (≈ 33.8 µM)
MIC [4]: 1.5 µg/mL (≈ 4.06 µM)
MIC [5]: 25 µg/mL (≈ 67.6 µM)
MIC [6]: 1.6 µg/mL (≈ 4.33 µM)
MIC [7]: > 5 µg/mL

O=C(NN1C(=O)[C@H](Cl)[C@H]1c1ccc(Cl)cc1)c1cc(-c2ccc(Cl)cc2)n[nH]1 (racemic)
MIC [1]: 0.01 µg/mL (≈ 0.023 µM)
MIC [2]: 6.3 µg/mL (≈ 14.5 µM)
MIC [3]: 12.5 µg/mL (≈ 28.7 µM)
MIC [4]: 0.28 µg/mL (≈ 0.643 µM)
MIC [5]: 6.3 µg/mL (≈ 14.5 µM)
MIC [6]: 1.6 µg/mL (≈ 3.67 µM)
MIC [7]: 1 µg/mL (≈ 2.3 µM)

O=C(NN1C(=O)CSC1c1ccc(Cl)cc1)c1cc(-c2ccc(Cl)cc2)n[nH]1 (racemic)
MIC [1]: 0.022 µg/mL (≈ 0.0508 µM)
MIC [2]: 12.5 µg/mL (≈ 28.8 µM)
MIC [3]: 6.3 µg/mL (≈ 14.5 µM)
MIC [4]: 0.048 µg/mL (≈ 0.111 µM)
MIC [5]: 25 µg/mL (≈ 57.7 µM)
MIC [6]: 12.5 µg/mL (≈ 28.8 µM)
MIC [7]: 1.15 µg/mL (≈ 2.65 µM)

O=C(NN1C(=O)[C@H](Cl)[C@H]1c1ccccc1[N+](=O)[O-])c1cc(-c2ccc(Cl)cc2)n[nH]1 (racemic)
MIC [1]: 0.5 µg/mL (≈ 1.12 µM)
MIC [2]: 100 µg/mL (≈ 224 µM)
MIC [3]: 50 µg/mL (≈ 112 µM)
MIC [4]: 6 µg/mL (≈ 13.4 µM)
MIC [5]: 12.5 µg/mL (≈ 28 µM)
MIC [6]: 50 µg/mL (≈ 112 µM)
MIC [7]: 1.9 µg/mL (≈ 4.26 µM)

O=C(NN1C(=O)[C@H](Cl)[C@H]1c1cccc([N+](=O)[O-])c1)c1cc(-c2ccc(Cl)cc2)n[nH]1 (racemic)
MIC [1]: 0.33 µg/mL (≈ 0.739 µM)
MIC [2]: 12.5 µg/mL (≈ 28 µM)
MIC [3]: 50 µg/mL (≈ 112 µM)
MIC [4]: 1.2 µg/mL (≈ 2.69 µM)
MIC [5]: 100 µg/mL (≈ 224 µM)
MIC [6]: 50 µg/mL (≈ 112 µM)
MIC [7]: 1.99 µg/mL (≈ 4.46 µM)

CO[C@H]1/C=C/O[C@@]2(C)Oc3c(C)c(O)c4c(O)c(c(/C=N/N5CCN(C)CC5)c(O)c4c3C2=O)NC(=O)/C(C)=C\C=C\[C@H](C)[C@H](O)[C@@H](C)[C@@H](O)[C@@H](C)[C@H](OC(C)=O)[C@@H]1C [RIFAMPIN]
MIC [7]: 0.125 µg/mL (≈ 0.152 µM)

O=C(N/N=C/c1ccccc1)c1cc(-c2ccc(Cl)cc2)n[nH]1
MIC [1]: 1 µg/mL (≈ 3.08 µM)
MIC [2]: 50 µg/mL (≈ 154 µM)
MIC [3]: 3.2 µg/mL (≈ 9.85 µM)
MIC [4]: 4 µg/mL (≈ 12.3 µM)
MIC [5]: 12.5 µg/mL (≈ 38.5 µM)
MIC [6]: 1.6 µg/mL (≈ 4.93 µM)
MIC [7]: > 5 µg/mL

O=C(NN1C(=O)CSC1c1ccccc1Cl)c1cc(-c2ccc(Cl)cc2)n[nH]1 (racemic)
MIC [1]: 0.048 µg/mL (≈ 0.111 µM)
MIC [2]: 25 µg/mL (≈ 57.7 µM)
MIC [3]: 50 µg/mL (≈ 115 µM)
MIC [4]: 0.02 µg/mL (≈ 0.0462 µM)
MIC [5]: 12.5 µg/mL (≈ 28.8 µM)
MIC [6]: 1.6 µg/mL (≈ 3.69 µM)
MIC [7]: 0.5 µg/mL (≈ 1.15 µM)

O=C(NN1C(=O)[C@H](Cl)[C@H]1c1ccccc1O)c1cc(-c2ccc(Cl)cc2)n[nH]1 (racemic)
MIC [1]: 0.019 µg/mL (≈ 0.0455 µM)
MIC [2]: 12.5 µg/mL (≈ 30 µM)
MIC [3]: 12.5 µg/mL (≈ 30 µM)
MIC [4]: 0.125 µg/mL (≈ 0.3 µM)
MIC [5]: 6.3 µg/mL (≈ 15.1 µM)
MIC [6]: 1.6 µg/mL (≈ 3.83 µM)
MIC [7]: 0.35 µg/mL (≈ 0.839 µM)

O=C(NN1C(=O)CSC1c1ccccc1O)c1cc(-c2ccc(Cl)cc2)n[nH]1 (racemic)
MIC [1]: 0.028 µg/mL (≈ 0.0675 µM)
MIC [2]: 6.3 µg/mL (≈ 15.2 µM)
MIC [3]: 12.5 µg/mL (≈ 30.1 µM)
MIC [4]: 0.06 µg/mL (≈ 0.145 µM)
MIC [5]: 12.5 µg/mL (≈ 30.1 µM)
MIC [6]: 6.3 µg/mL (≈ 15.2 µM)
MIC [7]: 0.5 µg/mL (≈ 1.21 µM)

O=C(NN1C(=O)CSC1c1ccc(O)cc1)c1cc(-c2ccc(Cl)cc2)n[nH]1 (single isomer, unassigned; (+))
MIC [1]: 0.017 µg/mL (≈ 0.041 µM)
MIC [2]: 1.6 µg/mL (≈ 3.86 µM)
MIC [3]: 12.5 µg/mL (≈ 30.1 µM)
MIC [4]: 0.125 µg/mL (≈ 0.301 µM)
MIC [5]: 50 µg/mL (≈ 121 µM)
MIC [6]: 1.6 µg/mL (≈ 3.86 µM)
MIC [7]: 0.39 µg/mL (≈ 0.94 µM)

O=C(NN1C(=O)[C@H](Cl)[C@H]1c1ccccc1Cl)c1cc(-c2ccc(Cl)cc2)n[nH]1 (racemic)
MIC [1]: 0.031 µg/mL (≈ 0.0712 µM)
MIC [2]: 12.5 µg/mL (≈ 28.7 µM)
MIC [3]: 12.5 µg/mL (≈ 28.7 µM)
MIC [4]: 0.034 µg/mL (≈ 0.078 µM)
MIC [5]: 1.6 µg/mL (≈ 3.67 µM)
MIC [6]: 6.3 µg/mL (≈ 14.5 µM)
MIC [7]: 0.55 µg/mL (≈ 1.26 µM)

O=C(NN1C(=O)[C@H](Cl)[C@H]1c1ccc(O)cc1)c1cc(-c2ccc(Cl)cc2)n[nH]1 (racemic)
MIC [1]: 0.01 µg/mL (≈ 0.024 µM)
MIC [2]: 1.6 µg/mL (≈ 3.83 µM)
MIC [3]: 12.5 µg/mL (≈ 30 µM)
MIC [4]: 0.04 µg/mL (≈ 0.0959 µM)
MIC [5]: 25 µg/mL (≈ 59.9 µM)
MIC [6]: 3.2 µg/mL (≈ 7.67 µM)
MIC [7]: 0.6 µg/mL (≈ 1.44 µM)

O=C(NN1C(=O)[C@H](Cl)[C@H]1c1ccccc1)c1cc(-c2ccc(Cl)cc2)n[nH]1 (racemic)
MIC [1]: 0.48 µg/mL (≈ 1.2 µM)
MIC [2]: 25 µg/mL (≈ 62.3 µM)
MIC [3]: 100 µg/mL (≈ 249 µM)
MIC [4]: 0.51 µg/mL (≈ 1.27 µM)
MIC [5]: 100 µg/mL (≈ 249 µM)
MIC [6]: 50 µg/mL (≈ 125 µM)
MIC [7]: 1.25 µg/mL (≈ 3.12 µM)

O=C(N/N=C/c1ccccc1O)c1cc(-c2ccc(Cl)cc2)n[nH]1
MIC [1]: 0.015 µg/mL (≈ 0.044 µM)
MIC [2]: 100 µg/mL (≈ 293 µM)
MIC [3]: 6.3 µg/mL (≈ 18.5 µM)
MIC [4]: 0.4 µg/mL (≈ 1.17 µM)
MIC [5]: 50 µg/mL (≈ 147 µM)
MIC [6]: 25 µg/mL (≈ 73.4 µM)
MIC [7]: 1.1 µg/mL (≈ 3.23 µM)

COc1ccc([C@@H]2[C@@H](Cl)C(=O)N2NC(=O)c2cc(-c3ccc(Cl)cc3)n[nH]2)cc1OC (racemic)
MIC [1]: 0.5 µg/mL (≈ 1.08 µM)
MIC [2]: 12.5 µg/mL (≈ 27.1 µM)
MIC [3]: 6.3 µg/mL (≈ 13.7 µM)
MIC [4]: 0.05 µg/mL (≈ 0.108 µM)
MIC [5]: 12.5 µg/mL (≈ 27.1 µM)
MIC [6]: 3.2 µg/mL (≈ 6.94 µM)
MIC [7]: 1.15 µg/mL (≈ 2.49 µM)
